The EternaBench riboswitch data

Tested on: MS2 coat protein
Test: apparent Kd, MS2 coat protein; higher = weaker binding; RNA-MaP array; FMN 200 µM where present
Procedure, shortened: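 The titrant was SNAP-549-labelled MS2 coat protein, run from 0.7 or 1.5 nM in doubling steps to 3 µM. It was applied to designs transcribed by stalled E. coli RNA polymerase on Illumina sequencing-chip clusters, without ligand first and then with constant ligand, in 100 mM Tris-HCl pH 7.5, 80 mM KCl, 4 mM MgCl2, BSA, DTT, yeast tRNA and Tween-20. The apparent Kd is the median of filtered per-cluster binding-curve fits, with green signal normalised to red-channel RNA signal and control-cluster median Fmax.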

[1] = designed as: OFF switch for flavin mononucleotide, no ligand
[2] = ligand present: flavin mononucleotide, designed as: OFF switch for flavin mononucleotide
[3] = designed as: ON switch for flavin mononucleotide, no ligand
[4] = ligand present: flavin mononucleotide, designed as: ON switch for flavin mononucleotide

| Sequence | apparent Kd [1] [µM] | apparent Kd [2] [µM] | apparent Kd [3] [µM] | apparent Kd [4] [µM] |
| --- | --- | --- | --- | --- |
| GUCAGCUCGUGAGGAUAUACAACACUGCUUCGGCAGUGUAGUAAGAUCACAUGAGGAUCACCCAUGUAGAAGGCACGAGCUGAU | 0.00605 | 0.0263 | – | – |
| CUAAAUCAUGUAGGAUAUGCAUGGCGAAGCUACGCAGAAGGACAUGAGGAUCACCCAUGUCUGUCCGUCUGCGUACAGACGGAC | 0.0204 | 0.115 | – | – |
| AGAUGUACCUAGGAUAUCCGUCGAAUUGGACUAGGAGAAGGAGGUACAUGAGGAUCACCCAUGUAUGACUCCUG | 0.0105 | 0.0131 | – | – |
| UCAAUAUAUCAGGAUAUGACUUUUUGUGUUAAGUCAGAAGGGAUAACAUGAGGAUCACCCAUGUGAUAUAGUGA | 0.052 | 0.0588 | – | – |
| GGGUUGGGAGGAUAUCCAAUAUAUGACAUGAGGAUCACCCAUGUUUCCACUCGUACCUCCGGAGAAGGCCCAUCCC | 0.0229 | 0.0211 | – | – |
| ACAAUAGUAUCUCAUGUAUUACAUGAGGAUCACCCAUGUAACUAGGAUAUGUAUUAGAAUUUACAACAGAAGGAGUUAUUAUGU | 0.00903 | 0.0177 | – | – |
| AGAGCCGGCACCGAGGAUAUUCAUAUUAAAACAUGAGGAUCACCCAUGUAGGCCAGAAGGCCUUGGGAGAAGGCGGAUCGGCUCG | – | – | 0.707 | 0.0395 |
| CUAUUUAGUGCCUCAUGUACAUGAGGAUCACCCAUGUUAACUUAGGAUAUAUUUAUAUUGAUAGAGUAGAAGGAAGUACUAUUG | 0.0702 | 0.061 | – | – |
| AAUAACAGAGGAUAUACUGUUUUAUGUGUUUAUUGUUUUGAACAUGAGGAUCACCCAUGUAGAAGGCUGAAUAA | 0.0226 | 0.0232 | – | – |
| GUCCCGAGGGAGAAGGGCUAGGAGGUCCAGCUUAUGUGUGUUGCAACAUGAGGAUCACCCAUGUAGCAGGAUAUCCCUUGUACA | 0.0522 | 0.219 | – | – |
| ACAUGAUCAGGAUAUACAUGAGGAUCACCCAUGUUUAUCAGGGAAAAACCUUCUACAUGUAGAAGGGAUCUUGU | 0.0149 | 0.0142 | – | – |
| UUCGGCGCAGGAUAUGCAGUUCUGUGUUGAAUCGGCGCGGGACAUGAGGAUCACCCAUGUAGAAGGGUGUUGGG | 0.374 | 0.239 | – | – |
| GAUGUAUUCGUAGGAUAUCCGUCGCCACCGUGUGGAGAAGGACGAACAUGAGGAUCACCCAUGUAUCAUGGUGUAGACACUUUC | 0.142 | 0.19 | – | – |
| UUUUAACAUGAGGAUCACCCAUGUGAGGAUAUCGAAAUUUAUAUUUAUAUUUAUUAAACGAGAAGGCACAUUUU | 0.0702 | 0.1 | – | – |
| GCCAUCGCAUGAGGAUAUGCUCCCGUUUCGGGAGCAGAAGGCAUGUCAUAAGACAUGAGGAUCACCCAUGUAGAUAAGAUGGCA | – | – | 0.31 | 0.0114 |
| AUAGACAUACAGCCACAUGAGGAUCACCCAUGUACGCUGACGAGAAGGGUCAGCUAGCAGAGGUGACAGGAUAUCGGACAUGAA | – | – | 0.149 | 0.089 |
| GGUGUAUAUGAGAAGGCGAUCAUGAAACAUGAUCGAGGAUAUCAUGUAAACAUGAGGAUCACCCAUGUAUGGGAAUAAUGCACC | – | – | 0.12 | 0.0136 |
| AAGAAGUCAGGAUAUACAUGAGGAUCACCCAUGUAAAAGAAAGAAAAGGGAAAGAAAAGUAGAAGGGACAAGAA | 0.0267 | 0.0323 | – | – |
| GUCUGGCUAGGAUAUACAGUGUCCACGAGUUAGUUGCUCUAACAUGAGGAUCACCCAUGUAGAAGGAGCGAGAA | 0.0205 | 0.0637 | – | – |
| AGGUAACAUGAGGAUCACCCAUGUAAGGUGAACGUAGGAUAUCGAGGAGGUAGGGUAGGCCGAGAAGGACGAGGAG | – | – | 0.293 | 0.179 |
| AAGUAGUGAGGAUAUACAUGGAUAUACAUUCAUGUGGACCUACAUGAGGAUCACCCAUGUAGAAGGCACUAAUA | 0.0338 | 0.0286 | – | – |
| UUGUACAUAGGAUAUAGUUGUUUGUACAUGAGGAUCACCCAUGUUAUGUAUGUUUUGUUUCUAGAAGGAUGUUGAU | 0.0502 | 0.0389 | – | – |
| ACUGUUUGAUUCCUCUUAUACAUGAGGAUCACCCAUGUUAUCGAGGAUAUGCAUUAGAGUGUUUAGCAGAAGGCGAUGUAAUUG | 0.00684 | 0.0199 | – | – |
| UACAUGAGGAUCACCCAUGUUUUGUCGUGUAUGGUAUUUAUCUAGGAUAUCAAUUUGUAUAUUUAUGAGAAGGAGAAUAUUAAU | 0.0345 | 0.0396 | – | – |
| GUGCCGUUGGCUCGACGACCGCUGCAGGAUAUCACAUGAGGAUCACCCAUGUGACUCUGCCCAUGUGAGAAGGGCGGCUGUGUG | 0.0189 | 0.0347 | – | – |
| GGUCCAACAUGAGGAUAUAGCACCUUAUUGGUGCUAGAAGGCGUGUCGAUAGACAUGAGGAUCACCCAUGUAAUAAAUUGGACC | – | – | 0.793 | 0.139 |
| GUCACGAAUGUAGGAUAUCGAGUGGAUAACACUCGAGAAGGACAUGAGGAUCACCCAUGUACUAUGAAAGAUAAUAAACGUGAC | 0.0144 | 0.0204 | – | – |
| CGAUAACAUAGUUAUCCGUAACGGACAUGAGGAUCACCCAUGUAGGAUAUGUUACUCAACGAGUAACAGAAGGACAUGAGUCUU | 0.0382 | 0.324 | – | – |
